# Laboratory results from ChEMBL document CHEMBL5705905, “Pharmacological targeting of kinases MST1 and MST2 augments tissue repair and regeneration” (Sci Transl Med, 2016).
# The source made the active and inactive calls. No cut-off for these calls is given here.
# Legend:
# [1] = biological target: Angiopoietin-1 receptor (Homo sapiens) (UniProt Q02763); assay: Inhibition of TIE2 (unknown origin) assessed as remaining activity at 1 uM by Kinome scan method relative to control
# [2] = biological target: Inhibitor of nuclear factor kappa-B kinase subunit alpha (Homo sapiens) (UniProt O15111); assay: Inhibition of IKK-alpha (unknown origin) assessed as remaining activity at 1 uM by Kinome scan method relative to control
# Inhibitor of nuclear factor kappa-B kinase subunit alpha (Homo sapiens), sequence (O15111 whole entry): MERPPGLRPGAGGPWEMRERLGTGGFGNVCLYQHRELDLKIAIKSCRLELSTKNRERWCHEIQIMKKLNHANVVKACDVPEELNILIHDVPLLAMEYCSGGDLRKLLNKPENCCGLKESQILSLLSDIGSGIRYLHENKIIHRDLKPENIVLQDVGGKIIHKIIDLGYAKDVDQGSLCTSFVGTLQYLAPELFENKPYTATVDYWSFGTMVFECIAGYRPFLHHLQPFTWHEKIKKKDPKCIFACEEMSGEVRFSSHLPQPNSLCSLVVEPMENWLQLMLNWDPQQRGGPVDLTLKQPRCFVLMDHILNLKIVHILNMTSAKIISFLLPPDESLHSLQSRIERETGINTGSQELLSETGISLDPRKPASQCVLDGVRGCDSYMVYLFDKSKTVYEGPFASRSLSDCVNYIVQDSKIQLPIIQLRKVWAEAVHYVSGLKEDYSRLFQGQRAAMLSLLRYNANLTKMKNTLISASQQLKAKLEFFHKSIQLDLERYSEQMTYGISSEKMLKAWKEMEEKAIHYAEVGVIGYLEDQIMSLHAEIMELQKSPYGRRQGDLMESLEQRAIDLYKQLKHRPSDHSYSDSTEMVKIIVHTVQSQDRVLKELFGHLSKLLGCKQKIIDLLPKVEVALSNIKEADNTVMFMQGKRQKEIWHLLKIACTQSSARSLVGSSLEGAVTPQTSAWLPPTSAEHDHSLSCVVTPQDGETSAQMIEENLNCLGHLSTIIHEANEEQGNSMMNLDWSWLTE
# [3] = Acute toxicity in wild-type mouse assessed as cell proliferation in colon at 3 mg/kg,ip administrated daily for 7 days by Ki67 staining; format: organism-based; conditions: in vivo, 168 h, time 7 day
# Outline: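 Wild-type mice received vehicle or 3 mg/kg i.p. daily for 7 days. Ki67 staining of sections from various tissues with quantification of positive cells, n = 6; means ± SD, Student's t test. Daily weights, physical activity and serum chemistry were also monitored.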
# [4] = system: Mus musculus; assay: Anti-colitis activity against DSS-induced mouse assessed as high number in nuclear YAP-positive cells at 1 mg/kg, ip administrated daily for 8 days by IHC staining; format: functional, organism-based; conditions: Colon, time 8.0 day
# Outline: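 Wild-type mice received oral DSS for 7 days with vehicle or 1 mg/kg daily. Colon sections were stained by IHC for YAP, BrdU and Ki67, and positive cells were quantified per animal. Means ± SD, n = 10, Student's t test.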
# [5] = system: HepG2; assay: Induction of apoptosis in human HepG2 cells assessed as necrosis cells at 3 uM by annexinV staining (Rvb =0.04 %); format: functional
# [6] = biological target: Megakaryocyte-associated tyrosine-protein kinase (Homo sapiens) (UniProt P42679); assay: Inhibition of CTK (unknown origin) assessed as remaining activity at 1 uM by Kinome scan method relative to control
# Outline: (§1)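 Active-site-dependent competition-binding profiling (KINOMEscan) at 1 μM against a 468-kinase panel; compound supplied from a 10 mM DMSO stock. Read-out is ctrl% = (test signal − positive control signal)/(negative control signal − positive control signal) × 100. DMSO is the negative control (100%) and a control compound the positive control (0%). Lower ctrl% means tighter binding.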
# [7] = biological target: Proto-oncogene tyrosine-protein kinase Src (Homo sapiens) (UniProt P12931); assay: Inhibition of SRC (unknown origin) assessed as remaining activity at 1 uM by Kinome scan method relative to control
# Proto-oncogene tyrosine-protein kinase Src (Homo sapiens), sequence (P12931 2-536 limits assumed): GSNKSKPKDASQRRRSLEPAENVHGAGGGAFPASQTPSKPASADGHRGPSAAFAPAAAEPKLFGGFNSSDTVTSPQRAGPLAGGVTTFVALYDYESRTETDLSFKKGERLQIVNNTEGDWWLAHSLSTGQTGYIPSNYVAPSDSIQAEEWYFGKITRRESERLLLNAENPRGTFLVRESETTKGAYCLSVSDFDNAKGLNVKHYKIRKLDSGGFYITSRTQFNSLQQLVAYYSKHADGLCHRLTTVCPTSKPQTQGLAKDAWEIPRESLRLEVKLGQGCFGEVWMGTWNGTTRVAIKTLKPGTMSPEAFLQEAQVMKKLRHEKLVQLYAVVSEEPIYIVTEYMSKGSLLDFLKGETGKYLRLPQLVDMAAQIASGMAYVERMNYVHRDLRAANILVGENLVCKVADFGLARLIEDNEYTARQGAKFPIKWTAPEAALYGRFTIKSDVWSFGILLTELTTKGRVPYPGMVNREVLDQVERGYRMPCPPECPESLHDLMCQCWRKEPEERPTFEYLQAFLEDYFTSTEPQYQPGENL
# [8] = system: Tyrosine-protein kinase ABL1 (Homo sapiens), P00519 [F317L]; assay: Inhibition of ABL1 F317L mutant (unknown origin) assessed as remaining activity at 1 uM by Kinome scan method relative to control
# Outline: (§2)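 Active-site-dependent competition-binding (KINOMEscan) panel of 468 kinases, test compound at 1 μM (from a 10 mM DMSO stock). Read-out is ctrl% = (test signal − positive control signal)/(negative control signal − positive control signal) × 100. DMSO is the negative control (100%) and a control compound is the positive control (0%). Lower ctrl% means tighter binding.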
# [9] = biological target: Dual specificity mitogen-activated protein kinase kinase 6 (Homo sapiens) (UniProt P52564); assay: Inhibition of MEK6 (unknown origin) assessed as remaining activity at 1 uM by Kinome scan method relative to control
# [10] = biological target: Misshapen-like kinase 1 (Homo sapiens) (UniProt Q8N4C8); assay: Inhibition of MINK (unknown origin) assessed as remaining activity at 1 uM by Kinome scan method relative to control
# Misshapen-like kinase 1 (Homo sapiens), sequence (Q8N4C8 whole entry, looked up): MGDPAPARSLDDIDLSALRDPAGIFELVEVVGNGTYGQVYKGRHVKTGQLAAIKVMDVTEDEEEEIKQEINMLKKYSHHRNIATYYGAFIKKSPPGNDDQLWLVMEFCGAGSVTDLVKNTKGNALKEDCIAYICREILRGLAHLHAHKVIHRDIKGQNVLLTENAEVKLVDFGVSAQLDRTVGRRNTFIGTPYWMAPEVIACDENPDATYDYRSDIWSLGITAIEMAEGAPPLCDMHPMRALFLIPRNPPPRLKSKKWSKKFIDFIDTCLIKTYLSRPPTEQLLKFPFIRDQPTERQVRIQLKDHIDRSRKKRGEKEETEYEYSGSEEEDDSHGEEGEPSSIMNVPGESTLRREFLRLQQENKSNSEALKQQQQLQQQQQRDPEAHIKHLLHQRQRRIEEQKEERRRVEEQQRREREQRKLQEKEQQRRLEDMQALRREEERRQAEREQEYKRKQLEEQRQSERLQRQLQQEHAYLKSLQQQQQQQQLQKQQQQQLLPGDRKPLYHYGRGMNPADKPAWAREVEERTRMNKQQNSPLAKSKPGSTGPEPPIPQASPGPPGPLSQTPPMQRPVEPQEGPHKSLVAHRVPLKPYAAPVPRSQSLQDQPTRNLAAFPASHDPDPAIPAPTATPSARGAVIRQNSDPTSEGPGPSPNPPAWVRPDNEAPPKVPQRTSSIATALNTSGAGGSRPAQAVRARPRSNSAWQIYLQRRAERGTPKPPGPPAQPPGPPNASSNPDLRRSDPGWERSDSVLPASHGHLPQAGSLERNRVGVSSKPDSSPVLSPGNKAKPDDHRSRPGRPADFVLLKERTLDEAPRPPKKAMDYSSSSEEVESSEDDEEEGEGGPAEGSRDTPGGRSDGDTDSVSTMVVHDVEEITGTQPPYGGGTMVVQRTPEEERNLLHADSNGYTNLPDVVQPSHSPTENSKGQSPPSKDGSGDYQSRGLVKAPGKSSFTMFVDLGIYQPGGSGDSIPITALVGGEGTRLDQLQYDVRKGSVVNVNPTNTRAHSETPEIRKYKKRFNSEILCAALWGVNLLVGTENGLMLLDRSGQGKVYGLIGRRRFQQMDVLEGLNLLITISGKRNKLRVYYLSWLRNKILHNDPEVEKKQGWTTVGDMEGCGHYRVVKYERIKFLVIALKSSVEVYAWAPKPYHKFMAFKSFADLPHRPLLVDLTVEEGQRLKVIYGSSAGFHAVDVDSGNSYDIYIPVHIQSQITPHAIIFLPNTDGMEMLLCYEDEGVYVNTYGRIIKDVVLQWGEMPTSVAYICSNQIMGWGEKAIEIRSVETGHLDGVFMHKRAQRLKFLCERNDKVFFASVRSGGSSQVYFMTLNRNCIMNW
# [11] = biological target: Serine/threonine-protein kinase Sgk2 (Homo sapiens) (UniProt Q9HBY8); assay: Inhibition of SGK2 (unknown origin) assessed as remaining activity at 1 uM by Kinome scan method relative to control
# Serine/threonine-protein kinase Sgk2 (Homo sapiens), sequence (Q9HBY8 whole entry): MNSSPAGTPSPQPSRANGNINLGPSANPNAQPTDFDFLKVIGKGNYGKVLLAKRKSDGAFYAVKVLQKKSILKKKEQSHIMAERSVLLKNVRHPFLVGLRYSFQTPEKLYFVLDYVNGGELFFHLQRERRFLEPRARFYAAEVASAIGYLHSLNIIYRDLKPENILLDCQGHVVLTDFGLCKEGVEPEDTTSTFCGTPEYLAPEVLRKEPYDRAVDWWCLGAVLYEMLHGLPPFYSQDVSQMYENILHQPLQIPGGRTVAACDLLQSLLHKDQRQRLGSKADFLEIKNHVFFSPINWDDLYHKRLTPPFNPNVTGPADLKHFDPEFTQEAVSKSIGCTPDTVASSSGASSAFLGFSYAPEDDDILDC
# [12] = biological target: Interleukin-1 receptor-associated kinase 4 (Homo sapiens) (UniProt Q9NWZ3); assay: Inhibition of IRAK4 (unknown origin) assessed as remaining activity at 1 uM by Kinome scan method relative to control
# [13] = biological target: Ephrin type-B receptor 1 (Homo sapiens) (UniProt P54762); assay: Inhibition of EPHB1 (unknown origin) assessed as remaining activity at 1 uM by Kinome scan method relative to control
# [14] = system: Mus musculus; assay: In vivo inhibition of MST1/2 in wild-type Mst1fl/fl Mst2fl/fl mouse assessed as high number in nuclear YAP-positive cells at 1 mg/kg, ip administrated daily for 7 days by immunohistochemical staining; format: functional, organism-based; conditions: Liver, time 7.0 day
# [15] = system: Mast/stem cell growth factor receptor Kit (Homo sapiens), P10721 [D816V]; assay: Inhibition of KIT D816V mutant (unknown origin) assessed as remaining activity at 1 uM by Kinome scan method relative to control
# [16] = biological target: Wee1-like protein kinase (Homo sapiens) (UniProt P30291); assay: Inhibition of WEE1 (unknown origin) assessed as remaining activity at 1 uM by Kinome scan method relative to control
# Wee1-like protein kinase (Homo sapiens), sequence (P30291 whole entry, looked up): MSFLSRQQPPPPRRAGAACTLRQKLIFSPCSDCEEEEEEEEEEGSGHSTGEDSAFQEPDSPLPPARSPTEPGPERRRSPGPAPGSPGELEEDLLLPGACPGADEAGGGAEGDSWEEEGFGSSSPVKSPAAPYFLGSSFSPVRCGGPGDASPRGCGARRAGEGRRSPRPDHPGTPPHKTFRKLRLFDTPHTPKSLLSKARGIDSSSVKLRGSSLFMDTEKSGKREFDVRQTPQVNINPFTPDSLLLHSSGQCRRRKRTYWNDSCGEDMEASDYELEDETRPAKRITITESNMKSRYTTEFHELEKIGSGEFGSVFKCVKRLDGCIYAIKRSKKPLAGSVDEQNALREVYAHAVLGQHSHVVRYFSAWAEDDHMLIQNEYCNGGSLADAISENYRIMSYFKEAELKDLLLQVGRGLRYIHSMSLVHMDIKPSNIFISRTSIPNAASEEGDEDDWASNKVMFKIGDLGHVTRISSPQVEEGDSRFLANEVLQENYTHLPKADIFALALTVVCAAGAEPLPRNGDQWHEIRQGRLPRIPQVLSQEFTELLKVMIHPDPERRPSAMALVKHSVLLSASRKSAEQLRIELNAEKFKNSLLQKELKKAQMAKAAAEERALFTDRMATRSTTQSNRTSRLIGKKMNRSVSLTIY
# [17] = system: Serine/threonine-protein kinase B-raf (Homo sapiens), P15056 [V600E]; assay: Inhibition of BRAF V600E mutant (unknown origin) assessed as remaining activity at 1 uM by Kinome scan method relative to control; outline: as §2
# Serine/threonine-protein kinase B-raf (Homo sapiens), P15056 [V600E], sequence (P15056 whole entry V600E): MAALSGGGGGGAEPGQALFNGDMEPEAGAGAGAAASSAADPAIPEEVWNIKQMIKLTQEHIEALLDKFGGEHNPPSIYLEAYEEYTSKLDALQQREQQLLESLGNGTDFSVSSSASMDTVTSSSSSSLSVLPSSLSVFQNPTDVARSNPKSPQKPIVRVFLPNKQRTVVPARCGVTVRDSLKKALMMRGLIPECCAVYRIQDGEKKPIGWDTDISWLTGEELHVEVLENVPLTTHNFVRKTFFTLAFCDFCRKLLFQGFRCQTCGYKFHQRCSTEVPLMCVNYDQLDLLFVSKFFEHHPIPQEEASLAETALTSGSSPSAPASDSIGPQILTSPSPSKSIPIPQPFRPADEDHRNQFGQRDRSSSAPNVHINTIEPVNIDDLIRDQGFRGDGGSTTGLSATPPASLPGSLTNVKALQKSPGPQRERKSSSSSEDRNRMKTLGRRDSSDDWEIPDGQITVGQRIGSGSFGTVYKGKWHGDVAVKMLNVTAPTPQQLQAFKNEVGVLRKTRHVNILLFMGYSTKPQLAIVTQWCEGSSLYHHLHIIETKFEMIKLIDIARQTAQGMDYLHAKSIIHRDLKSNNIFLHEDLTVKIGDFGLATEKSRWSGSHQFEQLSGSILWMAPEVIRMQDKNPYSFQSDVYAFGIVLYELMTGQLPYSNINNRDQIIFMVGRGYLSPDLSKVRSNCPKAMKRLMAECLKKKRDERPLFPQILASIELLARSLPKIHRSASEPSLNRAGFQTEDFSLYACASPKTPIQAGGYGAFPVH
# [18] = Cmax in male Sprague-Dawley rat at 5 mg/kg, iv measured for 24 hrs by LC-MS/MS analysis; format: ADME, organism-based; conditions: in vivo
# Outline: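 Sprague-Dawley rats, single intravenous or oral dose. Parameters (half-life, AUC, bioavailability) reported in a supplementary table.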
# [19] = biological target: Cyclin-dependent kinase 13 (Homo sapiens) (UniProt Q14004); assay: Inhibition of CDC2L5 (unknown origin) assessed as remaining activity at 1 uM by Kinome scan method relative to control; outline: as §1
# [20] = Acute toxicity in mouse assessed as increase in BrdU-positive cells at 1 mg/kg,ip administrated once a daily for 3 weeks by H and E staining based immunohistochemical analysis relative to control; format: organism-based, Liver; conditions: in vivo, 504 h
# Outline: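 Postnatal mice dosed from 10 days of age with vehicle or 1 mg/kg once per day for 21 days (3 weeks). Vehicle is 0.1% citric acid aqueous solution containing 20% Kolliphor HS 15. Liver sections stained with H&E and by IHC for CK19 and BrdU, with positive cells quantified (n = 3). Liver/body weight ratio recorded (n = 4). Values are means ± SD versus vehicle, Student's t test.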
# [21] = biological target: Serine/threonine-protein kinase 32B (Homo sapiens) (UniProt Q9NY57); assay: Inhibition of YANK2 (unknown origin) assessed as remaining activity at 1 uM by Kinome scan method relative to control
# [22] = system: Hepatocyte growth factor receptor (Homo sapiens), P08581 [M1250T]; assay: Inhibition of MET M1250T mutant (unknown origin) assessed as remaining activity at 1 uM by Kinome scan method relative to control
# [23] = biological target: Ephrin type-B receptor 2 (Homo sapiens) (UniProt P29323); assay: Inhibition of EPHB2 (unknown origin) assessed as remaining activity at 1 uM by Kinome scan method relative to control
# [24] = biological target: Mitogen-activated protein kinase 15 (Homo sapiens) (UniProt Q8TD08); assay: Inhibition of ERK8 (unknown origin) assessed as remaining activity at 1 uM by Kinome scan method relative to control
# Mitogen-activated protein kinase 15 (Homo sapiens), sequence (Q8TD08 whole entry): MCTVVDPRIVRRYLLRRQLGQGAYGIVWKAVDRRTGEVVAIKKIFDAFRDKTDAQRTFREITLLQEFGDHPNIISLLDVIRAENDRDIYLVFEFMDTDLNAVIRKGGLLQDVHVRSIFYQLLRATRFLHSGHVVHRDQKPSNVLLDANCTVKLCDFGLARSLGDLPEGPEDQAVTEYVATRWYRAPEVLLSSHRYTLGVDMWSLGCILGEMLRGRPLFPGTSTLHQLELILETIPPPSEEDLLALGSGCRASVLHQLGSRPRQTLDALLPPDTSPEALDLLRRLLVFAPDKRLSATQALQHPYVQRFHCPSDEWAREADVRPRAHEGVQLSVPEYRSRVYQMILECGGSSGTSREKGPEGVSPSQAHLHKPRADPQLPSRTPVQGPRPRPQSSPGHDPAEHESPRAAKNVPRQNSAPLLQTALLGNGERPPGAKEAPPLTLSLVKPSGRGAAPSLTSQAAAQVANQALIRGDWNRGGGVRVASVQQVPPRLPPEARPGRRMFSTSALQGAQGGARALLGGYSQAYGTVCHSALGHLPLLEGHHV
# [25] = biological target: Macrophage-stimulating protein receptor (Homo sapiens) (UniProt Q04912); assay: Inhibition of MST1R (unknown origin) assessed as remaining activity at 1 uM by Kinome scan method relative to control
# [26] = biological target: Serine/threonine-protein kinase TAO3 (Homo sapiens, UniProt Q9H2K8); assay: Binding affinity to TAOK3 (unknown origin) assessed as dissociation constant
compound,measurement,setting,value
CN1C(=O)c2sccc2N(C)c2nc(Nc3ccc(S(N)(=O)=O)cc3)ncc21,Activity,[1],74%
same,Activity,[2],94%
same,Activity,[3],Non-Toxic
same,Activity,[4],Active
same,Activity,[5],0.05%
same,Activity,[6],59%
same,Activity,[7],100%
same,Activity,[8],32%
same,Activity,[9],100%
same,Activity,[10],58%
same,Activity,[11],91%
same,Activity,[12],100%
same,Activity,[13],100%
same,inhibition,[14],Active
same,Activity,[15],94%
same,Activity,[16],100%
same,Activity,[17],100%
same,Cmax,[18],1140 ng/mL
same,Activity,[19],90%
same,Activity,[20],15%
same,Activity,[21],100%
same,Activity,[22],81%
same,Activity,[23],100%
same,Activity,[24],79%
same,Activity,[25],96%
same,Kd,[26],610 nM
